Measured values from ChEMBL document CHEMBL1641530, “Silanetriols as in vitro inhibitors for AChE” (Bioorg Med Chem Lett, 2011).
The source made the active and inactive calls. The rule behind the calls is not given here.

Legend:
MRC5 = assay: Cytotoxicity against human MRC5 after 45 hrs by XTT proliferation assay; type: functional, cell-based
In short: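 Human fetal lung fibroblasts (MRC-5) treated with compound, then XTT added at 1, 15 and 41 h. Dehydrogenase cleavage of XTT to orange formazan ran for 4 h and was read photometrically at two wavelengths. Viability is given relative to solvent-only cells. For the 15 h figure, mean ± SEM of at least six independent experiments.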

[1] = molecular target: Acetylcholinesterase (Electrophorus electricus) (UniProt O42275); assay: Irreversible inhibition of Electrophorus electricus AChE by Ellman's method
Chain of Acetylcholinesterase (Electrophorus electricus) (O42275 24-633 limits assumed): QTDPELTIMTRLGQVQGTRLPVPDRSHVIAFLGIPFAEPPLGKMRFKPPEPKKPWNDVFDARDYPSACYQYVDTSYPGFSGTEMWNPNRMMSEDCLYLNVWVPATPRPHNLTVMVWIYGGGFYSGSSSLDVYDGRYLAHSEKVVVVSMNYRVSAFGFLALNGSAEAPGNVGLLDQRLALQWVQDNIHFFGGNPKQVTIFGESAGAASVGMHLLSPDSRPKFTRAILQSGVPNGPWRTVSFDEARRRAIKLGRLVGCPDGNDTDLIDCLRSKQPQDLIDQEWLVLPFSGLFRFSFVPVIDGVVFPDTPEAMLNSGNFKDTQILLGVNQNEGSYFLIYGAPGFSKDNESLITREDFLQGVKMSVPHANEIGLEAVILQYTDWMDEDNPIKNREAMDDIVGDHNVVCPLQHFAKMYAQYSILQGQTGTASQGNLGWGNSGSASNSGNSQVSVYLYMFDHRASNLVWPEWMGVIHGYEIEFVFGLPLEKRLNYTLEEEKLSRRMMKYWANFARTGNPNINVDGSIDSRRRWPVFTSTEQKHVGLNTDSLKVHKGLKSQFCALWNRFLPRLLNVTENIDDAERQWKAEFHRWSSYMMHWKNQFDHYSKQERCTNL
In short: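 Reversibility was probed by following AChE inhibition over time in the modified Ellman assay (acetylthiocholine substrate). Activity is referred to solvent control. Mean ± SEM of at least eight independent experiments.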

[2] = molecular target: Acetylcholinesterase (Electrophorus electricus) (UniProt O42275); assay: Inhibition of Electrophorus electricus AChE at 100 uM by Ellman's method relative to control
In short: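 Modified colorimetric Ellman assay: AChE hydrolyses acetylthiocholine to thiocholine. Final compound concentration 100 µM, read after 15 min. […] Mean ± SEM of at least eight independent experiments.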

Acetylcholinesterase = Acetylcholinesterase (Electrophorus electricus, UniProt O42275); assay: Inhibition of Electrophorus electricus AChE by Ellman's method
Chain of Acetylcholinesterase (O42275 whole entry): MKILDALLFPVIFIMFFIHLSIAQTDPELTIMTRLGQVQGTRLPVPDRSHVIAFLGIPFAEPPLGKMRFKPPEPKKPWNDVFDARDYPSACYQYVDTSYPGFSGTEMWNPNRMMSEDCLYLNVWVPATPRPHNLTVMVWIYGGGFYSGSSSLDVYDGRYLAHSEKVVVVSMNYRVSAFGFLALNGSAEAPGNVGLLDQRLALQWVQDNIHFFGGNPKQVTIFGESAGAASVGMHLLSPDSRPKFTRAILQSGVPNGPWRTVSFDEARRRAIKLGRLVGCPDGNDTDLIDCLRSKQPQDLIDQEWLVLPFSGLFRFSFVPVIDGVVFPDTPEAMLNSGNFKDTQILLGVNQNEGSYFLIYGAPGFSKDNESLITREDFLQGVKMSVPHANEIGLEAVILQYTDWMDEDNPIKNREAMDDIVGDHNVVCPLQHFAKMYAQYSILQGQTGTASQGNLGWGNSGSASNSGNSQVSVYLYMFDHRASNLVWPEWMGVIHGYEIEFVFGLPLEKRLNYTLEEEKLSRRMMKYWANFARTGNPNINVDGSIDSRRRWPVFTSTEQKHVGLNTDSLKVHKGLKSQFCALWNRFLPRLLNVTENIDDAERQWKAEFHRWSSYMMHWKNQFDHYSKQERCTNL
In short: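 Ellman-type colorimetric assay with acetylthiocholine as substrate. Four concentrations between 30 and 300 µM were tested, inhibition taken as % of solvent control, and IC50 derived from the concentration–inhibition plot. Mean ± standard deviation of at least eight independent experiments.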

SMILES | Activity (MRC5) | inhibition [1] | inhibition [2] [%] | IC50 (Acetylcholinesterase) [µM]
Cc1cc(C)c(-c2cccc(-c3c(C)cc(C)cc3C)c2[Si](O)(O)O)c(C)c1 | inactive | inactive | 12 | –
O[Si](O)(O)C1CCCCC1 [CYCLOHEXYLSILANETRIOL] | inactive | inactive | 45 | 121
CCC(C)(C)[Si](O)(O)O | inactive | inactive | 10 | –
